Data taken from ChEMBL document CHEMBL1828628, “Discovery of a tetrahydroisoquinoline-based hydroxamic acid derivative (ZYJ-34c) as histone deacetylase inhibitor with potent oral antitumor activities” (J Med Chem, 2011).
Calls of active or inactive are those of the source. No cut-off for these calls is given here.

What was measured:
[1] = system: HL-60; experiment: Antiproliferative activity against human HL60 cells after 48 hrs by MTT assay; type: functional, cell-based; settings: HL-60, 48 h
Procedure, shortened: (§1)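 Cells kept in RPMI1640 with 10% FBS at 37 °C, 5% CO2. Cells were passaged into 96-well plates the day before dosing and left ≥4 h before compound addition. Exposure was 48 h, then 0.5% MTT for 4 h. Formazan was extracted with DMSO for 15 min and read at 570 nm. IC50 was derived from inhibition ratios; mean of three experiments.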

[2] = system: MDA-MB-231; experiment: Antitumor activity against human MDA-MB-231 cells xenografted in BALB/c nu mouse assessed as tumor growth inhibition at 90 mg/kg, po qd for 19 days relative to control; type: functional
[3] = Stability in artificial intestinal juice; type: physicochemical; settings: simulated gi fluid
[4] = target: Aminopeptidase N (Homo sapiens) (UniProt P15144); experiment: Inhibition of aminopeptidase N
[5] = system: Mus musculus; experiment: Toxicity in mouse H22 cells xenografted Kunming mouse assessed as change in body weight at 90 mg/kg, po qd for 19 days; type: organism-based; design: dose 90 mg/kg, route oral; settings: in vivo, 456 h
[6] = system: K562; experiment: Antiproliferative activity against human K562 cells after 48 hrs by MTT assay; type: functional, cell-based; settings: K562, 48 h; procedure, shortened: as §1
[7] = system: H22; experiment: Antitumor activity against mouse H22 cells xenografted in Kunming mouse assessed as reduction of pulmonary metastatic nodes in lungs at 90 mg/kg, po qd for 14 days; type: functional, organism-based; design: dose 90 mg/kg
[8] = Antiproliferative activity against human ES2 cells after 48 hrs by MTT assay; type: functional, cell-based; settings: ES-2, 48 h; procedure, shortened: as §1
[9] = system: H22; experiment: Antitumor activity against mouse H22 cells xenografted in Kunming mouse assessed as reduction of pulmonary metastatic nodes in lungs at 60 mg/kg, po qd for 14 days; type: functional, organism-based; design: dose 60 mg/kg
[10] = Stability in artificial gastric juice; type: physicochemical; settings: simulated gi fluid
[11] = target: T1, Protein deacetylase HDAC6 (Homo sapiens, UniProt Q9UBN7); experiment: Inhibition of HDAC6 using Boc-Lys (acetyl)-AMC as substrate after 30 mins by fluorescence assay
T1 sequence (Q9UBN7 whole entry): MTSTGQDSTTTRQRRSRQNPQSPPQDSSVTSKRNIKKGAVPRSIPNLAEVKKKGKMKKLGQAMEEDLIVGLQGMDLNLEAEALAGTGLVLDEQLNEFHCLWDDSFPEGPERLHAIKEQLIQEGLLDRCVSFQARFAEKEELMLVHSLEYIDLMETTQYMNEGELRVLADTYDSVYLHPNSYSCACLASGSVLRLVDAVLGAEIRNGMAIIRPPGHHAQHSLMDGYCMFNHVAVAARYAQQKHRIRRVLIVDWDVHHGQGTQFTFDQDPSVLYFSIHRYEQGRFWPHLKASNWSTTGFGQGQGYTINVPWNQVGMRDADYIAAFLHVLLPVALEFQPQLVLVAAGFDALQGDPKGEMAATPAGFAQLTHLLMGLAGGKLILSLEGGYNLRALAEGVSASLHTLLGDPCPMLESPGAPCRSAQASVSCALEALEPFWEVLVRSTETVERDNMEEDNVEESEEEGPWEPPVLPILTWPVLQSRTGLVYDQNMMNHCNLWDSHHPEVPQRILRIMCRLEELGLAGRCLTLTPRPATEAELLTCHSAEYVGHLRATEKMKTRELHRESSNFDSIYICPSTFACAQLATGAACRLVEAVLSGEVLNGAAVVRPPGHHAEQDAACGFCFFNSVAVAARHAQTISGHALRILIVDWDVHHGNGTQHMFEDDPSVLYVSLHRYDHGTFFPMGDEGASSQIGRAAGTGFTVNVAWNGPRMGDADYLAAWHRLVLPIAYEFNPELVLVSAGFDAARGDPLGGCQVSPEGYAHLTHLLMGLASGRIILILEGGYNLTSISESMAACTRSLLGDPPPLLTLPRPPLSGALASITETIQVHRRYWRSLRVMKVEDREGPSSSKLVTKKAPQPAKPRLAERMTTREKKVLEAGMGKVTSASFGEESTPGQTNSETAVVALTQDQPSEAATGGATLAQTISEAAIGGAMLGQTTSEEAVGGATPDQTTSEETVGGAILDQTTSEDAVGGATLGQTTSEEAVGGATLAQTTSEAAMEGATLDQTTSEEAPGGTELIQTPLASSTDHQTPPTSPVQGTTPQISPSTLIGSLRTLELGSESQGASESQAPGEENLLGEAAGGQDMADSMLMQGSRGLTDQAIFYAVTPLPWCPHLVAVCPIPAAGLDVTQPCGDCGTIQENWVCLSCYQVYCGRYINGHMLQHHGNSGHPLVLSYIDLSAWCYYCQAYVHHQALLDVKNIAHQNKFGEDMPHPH
Procedure, shortened: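 Enzyme (HeLa nuclear extract, HDAC6 or HDAC8) preincubated 5 min with a series of compound concentrations. Fluorogenic Boc-Lys(acetyl)-AMC substrate then added and incubated 37 °C for 30 min. Reaction stopped with developer containing trypsin and TSA, 20 min at 37 °C. Fluorescence read at ex 390/em 460 nm. Inhibition taken relative to control wells; IC50 from regression of concentration/inhibition data.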

[12] = system: HCT-116; experiment: Antitumor activity against human HCT116 cells xenografted in BALB/c nu mouse assessed as tumor growth inhibition administered as po qd for 19 days relative to control; type: functional, organism-based
Procedure, shortened: (§2)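 Female athymic BALB/c-nu mice, 5–6 weeks old, were inoculated subcutaneously in the right flank with RPMI1640/10% FBS-cultured tumor cells (5 × 10^6 for MDA-MB-231). At about 100 mm3 (~10 days), mice were randomized 6 per group and dosed orally or intraperitoneally for 19 days. Vehicle controls received PBS containing DMSO. TGI = (control − treated mean tumor weight)/control mean tumor weight, at end of treatment.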

[13] = system: MDA-MB-231; experiment: Antitumor activity against human MDA-MB-231 cells xenografted in BALB/c nu mouse assessed as tumor growth inhibition at 90 mg/kg, ip qd for 19 days relative to control; type: functional; settings: route intraperitoneal
[14] = system: MCF7; experiment: Antiproliferative activity against human MCF7 cells after 48 hrs by MTT assay; type: functional, cell-based; settings: MCF7, 48 h
[15] = system: Mus musculus; experiment: Toxicity in human HCT116 cells xenografted BALB/c nu mouse assessed as signs of organ toxicity at 60 mg/kg, po qd for 19 days; type: organism-based, HCT-116; design: dose 60 mg/kg, route oral; settings: in vivo, 456 h
[16] = system: MDA-MB-231; experiment: Antitumor activity against human MDA-MB-231 cells xenografted in BALB/c nu mouse assessed as tumor growth inhibition at 60 mg/kg, ip qd for 19 days relative to control; type: functional; settings: route intraperitoneal; procedure, shortened: as §2
[17] = system: MDA-MB-231; experiment: Antitumor activity against human MDA-MB-231 cells xenografted in BALB/c nu mouse assessed as tumor growth inhibition administered as ip qd for 19 days; type: functional, organism-based; procedure, shortened: as §2
[18] = system: HCT-116; experiment: Antitumor activity against human HCT116 cells xenografted in BALB/c nu mouse assessed as tumor growth inhibition at 90 mg/kg, po qd for 19 days relative to control; type: functional
[19] = system: NB-4; experiment: Antiproliferative activity against human NB4 cells after 48 hrs by MTT assay; type: functional, cell-based; settings: NB-4, 48 h; procedure, shortened: as §1
[20] = Mus musculus, MDA-MB-231, ip, 456 h, read-out: TGI

Chain of Aminopeptidase N (Homo sapiens) (P15144 whole entry): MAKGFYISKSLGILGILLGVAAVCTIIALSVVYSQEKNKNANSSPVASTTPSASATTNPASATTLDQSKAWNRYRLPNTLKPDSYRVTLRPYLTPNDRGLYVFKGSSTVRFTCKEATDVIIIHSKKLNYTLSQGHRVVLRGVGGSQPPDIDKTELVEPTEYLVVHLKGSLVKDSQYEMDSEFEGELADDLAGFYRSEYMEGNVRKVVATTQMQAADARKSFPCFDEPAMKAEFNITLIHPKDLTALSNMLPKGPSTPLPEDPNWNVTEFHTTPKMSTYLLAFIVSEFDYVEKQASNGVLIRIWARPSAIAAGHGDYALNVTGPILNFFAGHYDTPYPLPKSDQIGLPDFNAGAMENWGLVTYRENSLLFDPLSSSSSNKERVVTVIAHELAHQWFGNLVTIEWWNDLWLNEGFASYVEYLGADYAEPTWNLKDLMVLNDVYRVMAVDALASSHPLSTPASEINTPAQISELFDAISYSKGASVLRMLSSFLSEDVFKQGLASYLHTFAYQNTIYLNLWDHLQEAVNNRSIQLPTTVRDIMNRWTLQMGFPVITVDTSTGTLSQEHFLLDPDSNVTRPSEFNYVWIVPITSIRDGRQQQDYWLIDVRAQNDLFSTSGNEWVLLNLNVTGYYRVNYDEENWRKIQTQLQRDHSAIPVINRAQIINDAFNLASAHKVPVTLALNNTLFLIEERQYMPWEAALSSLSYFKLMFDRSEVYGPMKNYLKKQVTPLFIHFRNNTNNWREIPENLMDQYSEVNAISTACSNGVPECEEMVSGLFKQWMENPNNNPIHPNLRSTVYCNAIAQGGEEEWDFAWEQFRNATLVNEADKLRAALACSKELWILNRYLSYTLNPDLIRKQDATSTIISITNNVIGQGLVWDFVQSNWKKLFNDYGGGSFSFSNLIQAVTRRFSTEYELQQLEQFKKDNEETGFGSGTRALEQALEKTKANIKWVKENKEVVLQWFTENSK

`CC[C@H](C)[C@H](NC(=O)CC(C)(C)C)C(=O)N1Cc2cc(OCC(=O)NO)ccc2C[C@H]1C(=O)Nc1ccc(OC)cc1` gave an IC50 [1] of 65.8 µM, a T/C [2] of 30% and an inhibition in vivo at 90 mg/kg ([2]; Mus musculus, MDA-MB-231, 456 h, read-out: TGI) of 66%. For the same compound, the Stability [3] was “Stable”, the inhibition [4] was “Active” and the Activity [5] was “Non-toxic”. The IC50 [6] was 3.47 µM, the Activity [7] was “Active” and the IC50 [8] was 12.9 µM. The Activity [9] was “Active”, the Stability [10] was “Stable” and the IC50 [11] was 0.056 µM. The TGI [12] was “Dose-dependent effect”, the inhibition in vivo at 90 mg/kg [13, 20] was 51% and the T/C [13] was 37%. The IC50 [14] was 3.2 µM, the Activity [15] was “Non-toxic” and the inhibition in vivo at 60 mg/kg [16, 20] was 45%. For the same compound, the T/C [16] was 62%, the TGI [17] was “Dose-dependent effect” and the T/C [18] was 53%. It also gave an inhibition in vivo at 90 mg/kg ([18]; Mus musculus, HCT-116, 456 h, read-out: TGI) of 59% and an IC50 [19] of 2.69 µM.
